This note sets out measurements from ChEMBL document CHEMBL1139462, “Identification of novel and improved antimitotic agents derived from noscapine” (J Med Chem, 2005).

A short description of series [1]: Cell cycle arrest in HEK293EBNA cells by accumulation at G2/M phase cell at 5 uM relative to DMSO. Conditions: Homo sapiens, HEK293-EBNA. In kind it is functional, cell-based. In short, it runs like this:
(§1)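 HEK293 cells were exposed to compound for 16 h at the stated concentration, then analyzed by FACS for cell-cycle distribution (G1, S and G2/M fractions). Profiles were compared with a 0.5% DMSO vehicle control.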

Series [2] is described as follows: Cell cycle arrest in HEK293EBNA cells by accumulation at S phase cell at 5 uM relative to DMSO. In kind it is functional, cell-based. The note with it: Homo sapiens, HEK293-EBNA. An outline of the steps:
as §1

Series [3] can be described thus: Cell cycle arrest in HEK293EBNA cells by accumulation at G1 phase cell at 5 uM relative to DMSO. The note with it: Homo sapiens, HEK293-EBNA. In kind it is functional, cell-based. An outline of the steps: as §1
In series [4] the test system is NIH3T3. Briefly: Effect on cell growth in nondividing Swiss 3T3 cells at 3 uM by MTS assay. In kind it is functional, cell-based. The note with it: Mus musculus. An outline of the steps:
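Swiss 3T3 cells were tested in either a dividing or a nondividing state. Growth was read out by MTS assay, and an EC50 was derived for the dividing cells.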
(Tetrazolium dyes change colour on reduction, which living cells bring about.)

In series [5] the test system is A549. Description: Effect on cell growth in A549 cells by colony-forming assay. In kind it is functional, cell-based. Conditions: Homo sapiens.
Series [6] is described as follows: Clearance in mouse at 2 mg/kg, iv. In kind it is ADME, organism-based. Details: dose 2 mg/kg, route intravenous. The note with it: in vivo. An outline of the steps:
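Pharmacokinetics were measured in mice, with an intravenous dose of 2 mg/kg; the study's oral arm used 20 mg/kg po.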

Series [7] concerns A549. Briefly: Effect on cell growth in A549 cells by MTS assay. In kind it is functional, cell-based. The note with it: Homo sapiens.
A short description of series [8]: Cell cycle arrest in HEK293EBNA cells by accumulation at G1 phase cell at 0.1 uM relative to DMSO. The note with it: Homo sapiens, HEK293-EBNA. In kind it is functional, cell-based. An outline of the steps:
(§2)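 HEK293 cells were exposed for 16 h to compound or to a 0.5% DMSO vehicle control. Cell-cycle phase distribution (G1, S, G2/M) was determined by FACS analysis and compared with the DMSO profile.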

Series [9] can be described thus: AUC in mouse at 2 mg/kg, iv. In kind it is ADME, organism-based. On the set-up: dose 2 mg/kg, route intravenous. The note with it: plasma.
Series [10] is described as follows: Cell cycle arrest in HEK293EBNA cells by accumulation at S phase cell at 0.1 uM relative to DMSO. In kind it is functional, cell-based. Conditions: Homo sapiens, HEK293-EBNA. An outline of the steps:
as §2

A short description of series [11]: (§3) Half life in mouse at 2 mg/kg, iv. In kind it is ADME, organism-based. Details: dose 2 mg/kg, route intravenous. Conditions: in vivo.
The nature of series [12]: Cell cycle arrest in HEK293EBNA cells by accumulation at G2/M phase cell at 0.1 uM relative to DMSO. In kind it is functional, cell-based. The note with it: Homo sapiens, HEK293-EBNA. An outline of the steps: as §2
Series [13] can be described thus: (§4) Volume of distribution in mouse at 2 mg/kg, iv. In kind it is ADME, organism-based. Details: dose 2 mg/kg, route intravenous. Conditions: in vivo, read-out: Vdss.
Series [14] in a line: AUC in mouse at 20 mg/kg, po. In kind it is ADME, organism-based. Details: dose 20 mg/kg, route oral. Conditions: plasma.
Series [15] in a line: Bioavailability in mouse at 20 mg/kg, po. In kind it is ADME, organism-based. The note with it: in vivo.
For a further series, the target named is Tubulin. Description: Inhibition of tubulin polymerization. In kind it is protein-complex assay, Homo sapiens.
Series [16] is described as follows: Cell cycle arrest in HEK293EBNA cells by accumulation at S phase cell at 1 uM relative to DMSO. Conditions: Homo sapiens, HEK293-EBNA. In kind it is functional, cell-based. In short, it runs like this: as §1
The nature of series [17]: Cell cycle arrest in HEK293EBNA cells by accumulation at G1 phase cell at 1 uM relative to DMSO. In kind it is functional, cell-based. Conditions: Homo sapiens, HEK293-EBNA. In short, it runs like this: as §1
Series [18] is described as follows: Cell cycle arrest in HEK293EBNA cells by accumulation at G2/M phase cell at 1 uM relative to DMSO. In kind it is functional, cell-based. Conditions: Homo sapiens, HEK293-EBNA. In short, it runs like this:
as §1

The nature of series [19]: Cell cycle arrest in HEK293EBNA cells by accumulation at G1 phase cell at 50 uM relative to DMSO. The note with it: Homo sapiens, HEK293-EBNA. In kind it is functional, cell-based. An outline of the steps:
as §1

Series [20] is described as follows: Cell cycle arrest in HEK293EBNA cells by accumulation at G2/M phase cell at 50 uM relative to DMSO. The note with it: Homo sapiens, HEK293-EBNA. In kind it is functional, cell-based. In short, it runs like this: as §1
Series [21] in a line: Cell cycle arrest in HEK293EBNA cells by accumulation at S phase cell at 50 uM relative to DMSO. In kind it is functional, cell-based. Conditions: Homo sapiens, HEK293-EBNA. An outline of the steps:
as §1

Series [22] in a line: Cell cycle arrest in HEK293EBNA cells by accumulation at G1 phase cell at 0.5 uM relative to DMSO. Conditions: Homo sapiens, HEK293-EBNA. In kind it is functional, cell-based. An outline of the steps: as §1
A short description of series [23]: Cell cycle arrest in HEK293EBNA cells by accumulation at G2/M phase cell at 0.5 uM relative to DMSO. In kind it is functional, cell-based. Conditions: Homo sapiens, HEK293-EBNA. An outline of the steps:
as §1

Series [24] can be described thus: Cell cycle arrest in HEK293EBNA cells by accumulation at S phase cell at 0.5 uM relative to DMSO. The note with it: Homo sapiens, HEK293-EBNA. In kind it is functional, cell-based. In short, it runs like this:
as §1

Series [25] in a line: Cell cycle arrest in HEK293EBNA cells by accumulation at S phase cell at 10 uM relative to DMSO. In kind it is functional, cell-based. The note with it: Homo sapiens, HEK293-EBNA. In short, it runs like this: as §2
Series [26] in a line: Cell cycle arrest in HEK293EBNA cells by accumulation at G2/M phase cell at 10 uM relative to DMSO. In kind it is functional, cell-based. Conditions: Homo sapiens, HEK293-EBNA. An outline of the steps:
as §2

The nature of series [27]: Cell cycle arrest in HEK293EBNA cells by accumulation at G1 phase cell at 10 uM relative to DMSO. Conditions: Homo sapiens, HEK293-EBNA. In kind it is functional, cell-based. An outline of the steps:
as §2

In series [28] the test system is Mus musculus. Described as §3. In kind it is ADME, organism-based. Details: dose 2 mg/kg, route intravenous. Conditions: in vivo.
The subject of series [29] is Mus musculus. Described as §4. In kind it is ADME, organism-based. On the set-up: dose 2 mg/kg, route intravenous. Conditions: in vivo.
For series [30], the system named is NIH3T3. Description: Effect on cell growth in nondividing Swiss 3T3 cells at 50 uM by MTS assay. In kind it is functional, cell-based. The note with it: Mus musculus.

The structures appear in SMILES notation. Calls of active or inactive are those of the source. A value given as a limit tells only on which side of the number the result lay.

As to `COc1ccc2c(c1S)C(=O)O[C@@H]2[C@H]1c2c(cc3c(c2OC)OCO3)CCN1C`, the Activity turned out to be 90% in series [1], 7% in series [2] and 3% in series [3].
In general, EC50 refers to the concentration needed to bring the measured effect to its halfway point. Read a low EC50 as an effect from little substance. For orientation: clearance means a measure of how efficiently the substance is removed, as volume per time. In general, AUC refers to the area under the concentration-time curve, a measure of exposure. Lower therefore signals low exposure. Broadly, the half-life is the time needed for the level to fall by half in the phase considered. Lower therefore signals fast loss. As a reminder, the bioavailability is the share of a dose that reaches the circulation, judged against a reference dose that is usually intravenous. High values mean much systemic uptake, low ones little systemic uptake. On to `COc1ccc2c(c1N)C(=O)O[C@@H]2[C@H]1c2c(cc3c(c2OC)OCO3)CCN1C`, for which, in the series on NIH3T3 [4], the result was inactive. In addition, the EC50 came to 0.084 µM with A549 [5], 0.097 µM in the series on A549 [7] and 0.3 µM at Tubulin. Also, the clearance in series [6] stood at 5.72 L/h/kg. Further, the Activity came out at 1% in series [8], 7% in series [10] and 92% in series [12]. Besides, the AUC in [9] worked out at 0.35 µg·h/mL; in series [14], 0.391 µg·h/mL. In addition, the half-life in series [11] was determined as 1.04 h. In addition, the Vd in series [13] was 8.47 L/kg. The compound further showed a bioavailability in series [15] of 11.4%.
As to `COc1ccc2c(c1N)C(=O)O[C@@H]2[C@H]1c2c(c(Br)c3c(c2OC)OCO3)CCN1C`, the values for the Activity in [16], in series [17] and in series [18] were 15%, 4% and 81%, respectively.
For `COc1ccc2c(c1)C(=O)O[C@@H]2[C@H]1c2c(cc3c(c2OC)OCO3)CCN1C`, in that order: 6%, 4% and 90%.
On to `COc1ccc2c(c1OS(=O)(=O)C(F)(F)F)C(=O)O[C@@H]2[C@H]1c2c(cc3c(c2OC)OCO3)CCN1C`, for which the Activity in series [19] was 56%; in series [20], 9%; in [21] it was 35%.
Take `CNc1c(OC)ccc2c1C(=O)O[C@@H]2[C@H]1c2c(cc3c(c2OC)OCO3)CCN1C`: the Activity in [22] was 8%; in series [23] it was 67%; in [24], 25%.
On to `COc1cc2c(c(OC)c1OC)-c1ccc(OC)c(=O)cc1[C@@H](NC(C)=O)CC2`, for which the values for the Activity in [25], in series [26] and in series [27] were 14%, 83% and 3%, respectively.
Consider `CC[C@]1(O)C[C@@H]2CN(CCc3c([nH]c4ccccc34)[C@@](C(=O)OC)(c3cc4c(cc3OC)N(C)[C@H]3[C@@](O)(C(=O)OC)[C@H](OC(C)=O)[C@]5(CC)C=CCN6CC[C@]43[C@@H]65)C2)C1` [VINBLASTINE], for which the EC50 with A549 [5] was 0.0005 µM; with A549 [7] it was 0.0009 µM.
A word on the Vdss: it is the apparent volume that relates the amount in the body to the concentration in plasma or blood. Low values mean confinement near the circulation, high ones extensive tissue distribution. Consider `COc1ccc2c(c1OC)C(=O)O[C@@H]2[C@H]1c2c(cc3c(c2OC)OCO3)CCN1C` [NOSCAPINE], for which the Activity in series [19] came out at 19%; in [20], 50%; in series [21] it was 31%. The EC50 was 25 µM in the series on A549 [7] and greater than 50 µM on Tubulin. Also, the AUC in series [9] worked out at 0.345 µg·h/mL; in series [14], 0.524 µg·h/mL. Besides, the t1/2 with Mus musculus [28] is 0.833 h. Besides, the Vdss in the series with Mus musculus [29] came to 15.53 L/kg. In series [15], this compound came in with a bioavailability of 14.1%.
As for `COc1ccc2c(c1NCc1ccccc1)C(=O)O[C@@H]2[C@H]1c2c(cc3c(c2OC)OCO3)CCN1C`, the Activity was determined as 63% in series [1], 29% in [2] and 8% in [3].
Take `COc1ccc2c(c1O)C(=O)O[C@@H]2[C@H]1c2c(cc3c(c2OC)OCO3)CCN1C`: the Activity in series [16] was 9%; in series [17] it was 3%; in [18], 88%. In the series on NIH3T3 [30], the outcome was inactive. The EC50 was found to be 0.5 µM with A549 [5], 0.6 µM in the series with A549 [7] and 0.7 µM at Tubulin. In addition, the clearance in series [6] is 6.04 L/h/kg. For the same compound, the AUC in series [9] worked out at 0.331 µg·h/mL; in [14], 0.74 µg·h/mL. Besides, the half-life in series [11] turned out to be 2.79 h. Besides, the Vd in series [13] stood at 28.1 L/kg. In series [15], this compound yielded a bioavailability of 22%.
